In ChEMBL document CHEMBL4017511, “Discovery of Fragment-Derived Small Molecules for in Vivo Inhibition of Ketohexokinase (KHK)” (J Med Chem, 2017):
The source made the active and inactive calls. The rule behind the calls is not given here.

Tests used:
[1] = Apparent clearance in human liver microsomes; assay type: ADME, microsome; details: read-out: CLH(app)
[2] = Octanol/water partition coefficient, log D of the compound at pH 7.4 by shake-flask method; assay type: physicochemical
In short: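 LogD measured by shake-flask octanol:water partition at pH 7.4.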

Ketohexokinase [3] = molecular target: T1, Ketohexokinase (Homo sapiens, UniProt P50053); assay: Inhibition of recombinant human N-terminal His-tagged KHK expressed in Escherichia coli BL21(DE3) using fructose as substrate incubated for 30 mins followed by ATP addition measured for 30 mins by pyruvate kinase-lactate dehydrogenase coupled enzyme assay; details: read-out: IC50
T1 sequence (P50053 whole entry): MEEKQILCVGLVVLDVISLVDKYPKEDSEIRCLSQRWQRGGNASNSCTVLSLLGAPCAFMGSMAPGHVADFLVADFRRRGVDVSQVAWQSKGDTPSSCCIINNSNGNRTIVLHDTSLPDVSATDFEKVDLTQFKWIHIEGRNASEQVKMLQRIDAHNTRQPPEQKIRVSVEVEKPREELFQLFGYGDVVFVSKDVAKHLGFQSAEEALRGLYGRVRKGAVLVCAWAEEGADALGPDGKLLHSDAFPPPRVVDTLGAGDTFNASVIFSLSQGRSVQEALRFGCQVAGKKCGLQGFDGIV
In short: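 Thrombin-cleaved (His-tag removed) human or rat KHK at 10 nM, preincubated 30 min at room temperature with compound (11-point series, 2.5% DMSO). Started with 0.2 mM ATP; NADH A340 read kinetically for 30 min. IC50 from nonlinear fit of percent inhibition; mean of replicates.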

[4] = molecular target: T2, Ketohexokinase (Homo sapiens) (UniProt P50053); assay: Inhibition of recombinant full length human His-tagged KHK expressed in Escherichia coli BL21(DE3) using at 240 uM by 1D NMR-STD spectroscopic method
T2 sequence (whole entry): T1 sequence (P50053 whole entry)
In short: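 Full-length His-tagged human KHK (tag retained) at 5 μM in 50 mM Tris-d, 100 mM NaCl, 2 mM TCEP-d, 5% glycerol-d, pH 7.5, 298 K. AMP-PMP at 240 μM served as positive control. Saturation-transfer difference NMR used 512 scans and 3 s Gaussian on/off-resonance saturation. Binding was called from positive difference signals, with ligands assigned against each fragment's 1D 1H reference spectrum.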

Ketohexokinase [5] = molecular target: T1, Ketohexokinase; assay: Binding affinity to full length recombinant human biotin-labeled KHK by SPR assay
In short: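 Full-length biotinylated KHK captured on a streptavidin sensor (7000-8000 RU). Run buffer was 50 mM HEPES pH 7.4, 150 mM NaCl, 0.01% P20, 500 µM TCEP, 3% DMSO at 25 °C. Eleven 2-fold concentrations from 300 µM top, stop-flow with 60 s association and ≥120 s dissociation. Data double-referenced and DMSO-corrected; KD by steady-state affinity fit, n=1.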

| microsomal CLint [1] [µL/min/mg] | logD [2] | IC50 (Ketohexokinase [3]) [µM] | inhibition [4] | Kd (Ketohexokinase [5]) [µM] | Compound |
| --- | --- | --- | --- | --- | --- |
| < 8 | 2.1 | 24.2 | – | – | C[C@@]1(O)CCN(c2c(C#N)c(C(F)(F)F)nc3cc[nH]c23)C1 |
| 103 | 2.8 | 1.48 | – | – | CCc1cc2nc(C(F)(F)F)c(C#N)c(N3CCC(C)(O)C3)c2[nH]1 (racemic) |
| – | – | 100 | Active | 44 | Oc1nc2ccccc2nc1C(F)(F)F |

Further lines, the compound ahead of its results:

| Compound | microsomal CLint [1] [µL/min/mg] | logD [2] | IC50 (Ketohexokinase [3]) [µM] | inhibition [4] | Kd (Ketohexokinase [5]) [µM] |
| --- | --- | --- | --- | --- | --- |
| N#Cc1cc(F)c(N)nc1Cl | – | – | > 500 | Active | 103 |
| Cc1cc(C)c(C#N)c(N2CCOCC2)n1 | – | – | 319 | Active | 62 |
